Measurements from ChEMBL document CHEMBL4152228, “Structural-based design, synthesis, and antitumor activity of novel alloxazine analogues with potential selective kinase inhibition” (Eur J Med Chem, 2018).

Key:
MCF7 = assay: Antiproliferative activity against human MCF7 cells after 72 hrs by MTT assay; assay type: functional, cell-based; conditions: MCF7, 72 h
How it was run: (§1)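 MTT viability assay. Cells grown in RPMI-1640 with 10% heat-inactivated FBS, L-glutamine and 1% penicillin/streptomycin, used within 20 passages. Seeded at 5×10^3 cells/well, left overnight at 37 °C, then exposed to final concentrations of 0.005–50 µM (0.1% DMSO) for up to 72 h. MTT added for 3 h, formazan dissolved in DMSO, absorbance read at 550 nm. IC50 derived relative to untreated controls.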

HCT-116 = assay: Antiproliferative activity against human HCT116 cells after 72 hrs by MTT assay; assay type: functional, cell-based; conditions: HCT-116, 72 h; how it was run: as §1
A2780 = assay: Antiproliferative activity against human A2780 cells after 72 hrs by MTT assay; assay type: functional, cell-based; conditions: A2780, 72 h; how it was run: as §1
[1] = target: Calcium/calmodulin-dependent protein kinase type II subunit alpha (Homo sapiens) (UniProt Q9UQM7); assay: Inhibition of CAMK2-alpha (unknown origin) at 10 uM by [33P]-ATP radiometric assay
Sequence of Calcium/calmodulin-dependent protein kinase type II subunit alpha (Homo sapiens) (Q9UQM7 whole entry): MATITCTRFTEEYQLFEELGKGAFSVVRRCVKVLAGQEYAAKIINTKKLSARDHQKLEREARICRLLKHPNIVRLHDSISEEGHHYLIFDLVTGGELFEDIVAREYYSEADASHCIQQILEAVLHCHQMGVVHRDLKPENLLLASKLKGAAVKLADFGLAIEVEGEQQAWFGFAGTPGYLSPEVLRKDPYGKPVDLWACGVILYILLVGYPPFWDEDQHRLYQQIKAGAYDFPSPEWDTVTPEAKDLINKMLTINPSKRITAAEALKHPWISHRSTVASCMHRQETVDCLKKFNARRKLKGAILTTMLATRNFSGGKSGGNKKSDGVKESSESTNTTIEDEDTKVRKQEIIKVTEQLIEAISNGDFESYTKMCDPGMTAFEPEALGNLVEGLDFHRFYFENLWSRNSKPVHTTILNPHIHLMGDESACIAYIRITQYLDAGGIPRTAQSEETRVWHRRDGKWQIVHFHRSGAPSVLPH
How it was run: (§2)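 Radiometric kinase profiling: purified recombinant kinase (~10–50 nM final) with substrate, assay buffer and compound at 10 µM (control 10% DMSO). Started with 33P-ATP (50 µM stock, 0.8 µCi), run 30 min at ambient temperature, then spotted onto P81 phosphocellulose and washed in 1% phosphoric acid. Scintillation counted, no-substrate blank subtracted, single measurement, result given as % change versus control.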

[2] = target: Epidermal growth factor receptor (Homo sapiens) (UniProt P00533); assay: Inhibition of EGFR (unknown origin) at 10 uM by [33P]-ATP radiometric assay; how it was run: as §2
Sequence of Epidermal growth factor receptor (Homo sapiens) (P00533 whole entry): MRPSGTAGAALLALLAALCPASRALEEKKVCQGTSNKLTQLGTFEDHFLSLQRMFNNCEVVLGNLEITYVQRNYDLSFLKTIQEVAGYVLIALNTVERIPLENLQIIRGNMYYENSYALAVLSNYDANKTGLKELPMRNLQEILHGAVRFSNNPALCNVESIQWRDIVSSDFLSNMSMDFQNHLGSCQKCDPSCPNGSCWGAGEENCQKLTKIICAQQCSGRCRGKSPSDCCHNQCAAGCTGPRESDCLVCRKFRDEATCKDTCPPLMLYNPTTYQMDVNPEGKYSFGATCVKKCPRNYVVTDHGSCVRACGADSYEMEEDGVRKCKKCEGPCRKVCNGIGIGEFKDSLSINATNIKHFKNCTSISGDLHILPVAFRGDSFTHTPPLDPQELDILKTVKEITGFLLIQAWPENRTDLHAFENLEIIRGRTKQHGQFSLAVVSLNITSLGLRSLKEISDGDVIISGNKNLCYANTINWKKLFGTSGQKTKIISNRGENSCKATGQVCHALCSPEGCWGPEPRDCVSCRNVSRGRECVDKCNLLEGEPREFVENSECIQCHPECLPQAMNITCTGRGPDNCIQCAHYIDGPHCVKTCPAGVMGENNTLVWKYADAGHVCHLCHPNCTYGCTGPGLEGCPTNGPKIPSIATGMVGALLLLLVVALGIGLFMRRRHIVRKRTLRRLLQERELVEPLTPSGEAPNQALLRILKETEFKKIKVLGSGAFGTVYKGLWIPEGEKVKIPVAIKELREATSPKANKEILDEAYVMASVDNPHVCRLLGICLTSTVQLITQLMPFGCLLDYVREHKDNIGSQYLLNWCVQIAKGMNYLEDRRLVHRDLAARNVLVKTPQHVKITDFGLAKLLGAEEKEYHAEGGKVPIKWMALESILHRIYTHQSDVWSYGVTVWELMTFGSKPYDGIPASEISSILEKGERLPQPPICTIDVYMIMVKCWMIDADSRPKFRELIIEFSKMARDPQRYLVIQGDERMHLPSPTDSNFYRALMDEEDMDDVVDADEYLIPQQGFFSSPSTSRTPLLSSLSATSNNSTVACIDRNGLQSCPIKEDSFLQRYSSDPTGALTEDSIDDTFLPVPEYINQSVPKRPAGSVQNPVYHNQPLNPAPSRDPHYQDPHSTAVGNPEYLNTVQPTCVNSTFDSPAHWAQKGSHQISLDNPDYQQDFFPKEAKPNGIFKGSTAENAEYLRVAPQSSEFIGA

[3] = target: Activin receptor type-2A (Homo sapiens) (UniProt P27037); assay: Inhibition of ACVR2A (unknown origin) at 10 uM by [33P]-ATP radiometric assay; how it was run: as §2
[4] = target: Fibroblast growth factor receptor 1 (Homo sapiens) (UniProt P11362); assay: Inhibition of FGFR1 (unknown origin) at 10 uM by [33P]-ATP radiometric assay; how it was run: as §2
Sequence of Fibroblast growth factor receptor 1 (Homo sapiens) (P11362 22-822 limits assumed): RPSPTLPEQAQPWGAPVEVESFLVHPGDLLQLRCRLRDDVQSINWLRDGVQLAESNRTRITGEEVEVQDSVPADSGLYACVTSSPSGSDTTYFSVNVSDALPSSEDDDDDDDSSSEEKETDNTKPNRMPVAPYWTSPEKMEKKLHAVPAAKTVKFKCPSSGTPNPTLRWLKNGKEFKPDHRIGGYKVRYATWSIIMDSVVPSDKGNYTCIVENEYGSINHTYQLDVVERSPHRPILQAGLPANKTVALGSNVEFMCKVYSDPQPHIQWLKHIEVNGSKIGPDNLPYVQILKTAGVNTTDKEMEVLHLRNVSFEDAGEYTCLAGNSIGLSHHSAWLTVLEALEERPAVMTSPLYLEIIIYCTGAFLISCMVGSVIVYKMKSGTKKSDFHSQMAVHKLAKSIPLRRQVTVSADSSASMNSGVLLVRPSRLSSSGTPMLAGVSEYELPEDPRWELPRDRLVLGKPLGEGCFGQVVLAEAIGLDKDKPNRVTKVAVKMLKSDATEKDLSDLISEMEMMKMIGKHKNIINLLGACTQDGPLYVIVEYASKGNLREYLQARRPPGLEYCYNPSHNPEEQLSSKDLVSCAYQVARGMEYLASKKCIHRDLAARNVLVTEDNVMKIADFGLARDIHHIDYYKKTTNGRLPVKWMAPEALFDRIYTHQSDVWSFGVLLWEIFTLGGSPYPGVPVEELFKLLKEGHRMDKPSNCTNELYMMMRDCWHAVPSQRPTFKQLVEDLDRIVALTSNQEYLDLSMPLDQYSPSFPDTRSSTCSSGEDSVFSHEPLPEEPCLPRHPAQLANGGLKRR

K562 = assay: Antiproliferative activity against human K562 cells after 72 hrs by MTT assay; assay type: functional, cell-based; conditions: K562, 72 h
[5] = target: Hepatocyte growth factor receptor (Homo sapiens) (UniProt P08581); assay: Inhibition of MET (unknown origin) at 10 uM by [33P]-ATP radiometric assay; how it was run: as §2
[6] = target: Casein kinase I isoform alpha (Homo sapiens) (UniProt P48729); assay: Inhibition of CK1alpha1 (unknown origin) at 10 uM by [33P]-ATP radiometric assay; how it was run: as §2
[7] = target: Protein kinase C beta type (Homo sapiens) (UniProt P05771); assay: Inhibition of PCK-beta2 (unknown origin) at 10 uM by [33P]-ATP radiometric assay; how it was run: as §2
Sequence of Protein kinase C beta type (Homo sapiens) (P05771 2-671 limits assumed): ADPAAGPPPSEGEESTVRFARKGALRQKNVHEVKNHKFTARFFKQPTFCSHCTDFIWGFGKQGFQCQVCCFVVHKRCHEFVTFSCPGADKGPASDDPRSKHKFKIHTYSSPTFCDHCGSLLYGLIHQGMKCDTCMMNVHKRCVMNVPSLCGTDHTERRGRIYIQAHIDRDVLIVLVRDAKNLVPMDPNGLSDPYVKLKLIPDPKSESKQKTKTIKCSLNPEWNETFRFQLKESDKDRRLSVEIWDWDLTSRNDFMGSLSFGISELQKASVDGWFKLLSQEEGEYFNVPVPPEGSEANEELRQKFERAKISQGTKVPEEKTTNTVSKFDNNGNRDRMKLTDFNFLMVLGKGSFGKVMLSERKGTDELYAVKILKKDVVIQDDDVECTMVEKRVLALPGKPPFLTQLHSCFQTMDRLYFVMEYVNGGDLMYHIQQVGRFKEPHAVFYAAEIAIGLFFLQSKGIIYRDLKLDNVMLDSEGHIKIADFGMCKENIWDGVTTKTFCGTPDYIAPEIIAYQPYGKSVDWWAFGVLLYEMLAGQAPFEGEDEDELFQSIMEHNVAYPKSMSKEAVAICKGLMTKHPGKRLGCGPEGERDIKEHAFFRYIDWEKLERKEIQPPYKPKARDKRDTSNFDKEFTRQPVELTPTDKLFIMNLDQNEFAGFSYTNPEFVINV

[8] = target: Cyclin-dependent kinase 16 (Homo sapiens) (UniProt Q00536); assay: Inhibition of CDK16 (unknown origin) at 10 uM by [33P]-ATP radiometric assay; how it was run: as §2
Sequence of Cyclin-dependent kinase 16 (Homo sapiens) (Q00536 whole entry): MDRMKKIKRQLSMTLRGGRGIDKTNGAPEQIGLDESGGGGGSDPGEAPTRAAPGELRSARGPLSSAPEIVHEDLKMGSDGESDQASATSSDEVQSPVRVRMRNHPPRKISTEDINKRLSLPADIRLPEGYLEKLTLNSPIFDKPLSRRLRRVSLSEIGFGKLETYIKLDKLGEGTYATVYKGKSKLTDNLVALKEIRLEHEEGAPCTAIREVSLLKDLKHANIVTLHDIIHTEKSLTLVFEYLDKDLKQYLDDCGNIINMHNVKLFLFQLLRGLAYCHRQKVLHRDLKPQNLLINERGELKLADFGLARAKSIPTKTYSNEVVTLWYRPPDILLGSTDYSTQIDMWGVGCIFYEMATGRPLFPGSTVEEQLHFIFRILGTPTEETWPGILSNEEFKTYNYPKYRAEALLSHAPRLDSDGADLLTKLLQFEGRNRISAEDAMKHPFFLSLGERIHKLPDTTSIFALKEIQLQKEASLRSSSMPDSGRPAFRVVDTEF

[9] = target: Mitogen-activated protein kinase 3 (Homo sapiens) (UniProt P27361); assay: Inhibition of ERK1 (unknown origin) at 10 uM by [33P]-ATP radiometric assay; how it was run: as §2
Sequence of Mitogen-activated protein kinase 3 (Homo sapiens) (P27361 whole entry): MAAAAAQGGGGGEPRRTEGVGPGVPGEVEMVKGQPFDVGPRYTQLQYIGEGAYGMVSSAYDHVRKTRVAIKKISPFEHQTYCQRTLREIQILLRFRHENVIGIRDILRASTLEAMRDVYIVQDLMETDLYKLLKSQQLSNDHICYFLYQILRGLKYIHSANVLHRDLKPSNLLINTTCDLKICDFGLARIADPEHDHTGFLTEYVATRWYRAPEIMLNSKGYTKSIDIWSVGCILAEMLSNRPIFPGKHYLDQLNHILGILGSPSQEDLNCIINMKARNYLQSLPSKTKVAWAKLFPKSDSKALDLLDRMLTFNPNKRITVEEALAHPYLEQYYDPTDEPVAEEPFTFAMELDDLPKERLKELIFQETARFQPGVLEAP

[10] = target: Calcium/calmodulin-dependent protein kinase type 1 (Homo sapiens) (UniProt Q14012); assay: Inhibition of CAMK1 (unknown origin) at 10 uM by [33P]-ATP radiometric assay; how it was run: as §2
Sequence of Calcium/calmodulin-dependent protein kinase type 1 (Homo sapiens) (Q14012 whole entry, looked up): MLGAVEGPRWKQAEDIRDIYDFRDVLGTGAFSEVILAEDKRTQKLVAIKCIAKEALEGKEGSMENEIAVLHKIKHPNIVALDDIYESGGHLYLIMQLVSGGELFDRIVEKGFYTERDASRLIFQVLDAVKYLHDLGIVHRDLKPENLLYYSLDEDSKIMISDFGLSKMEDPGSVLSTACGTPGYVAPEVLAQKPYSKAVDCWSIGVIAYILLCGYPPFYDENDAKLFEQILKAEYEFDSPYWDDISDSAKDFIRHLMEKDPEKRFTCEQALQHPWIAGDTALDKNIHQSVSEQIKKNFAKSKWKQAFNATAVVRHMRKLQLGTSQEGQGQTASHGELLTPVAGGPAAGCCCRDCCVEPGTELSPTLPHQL

[11] = target: Mast/stem cell growth factor receptor Kit (Homo sapiens) (UniProt P10721); assay: Inhibition of c-KIT (unknown origin) at 10 uM by [33P]-ATP radiometric assay
How it was run: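 Radiometric kinase profiling: purified recombinant kinase (~10–50 nM final) with substrate, assay buffer and compound at 10 µM (control 10% DMSO). Started with 33P-ATP (50 µM stock, 0.8 µCi), run 30 min at ambient temperature, then spotted onto P81 phosphocellulose and washed in 1% phosphoric acid.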

[12] = target: Mitogen-activated protein kinase 8 (Homo sapiens) (UniProt P45983); assay: Inhibition of JNK1 (unknown origin) at 10 uM by [33P]-ATP radiometric assay; how it was run: as §2
Sequence of Mitogen-activated protein kinase 8 (Homo sapiens) (P45983 whole entry): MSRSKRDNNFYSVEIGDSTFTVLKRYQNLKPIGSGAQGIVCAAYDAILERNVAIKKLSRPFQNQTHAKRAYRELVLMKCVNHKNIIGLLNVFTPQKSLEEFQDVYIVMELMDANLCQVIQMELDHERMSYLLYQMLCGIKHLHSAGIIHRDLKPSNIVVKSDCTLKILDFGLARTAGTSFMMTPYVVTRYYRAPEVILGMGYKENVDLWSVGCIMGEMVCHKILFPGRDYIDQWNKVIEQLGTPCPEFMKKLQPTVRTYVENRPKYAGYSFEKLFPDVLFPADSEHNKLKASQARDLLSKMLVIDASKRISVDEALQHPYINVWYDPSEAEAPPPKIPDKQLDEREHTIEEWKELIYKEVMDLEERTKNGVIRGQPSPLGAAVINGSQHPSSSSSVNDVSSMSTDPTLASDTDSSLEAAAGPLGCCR

[13] = Antiproliferative activity against human WM793B cells after 72 hrs by MTT assay; assay type: functional, cell-based; how it was run: as §1
[14] = target: Receptor tyrosine-protein kinase erbB-2 (Homo sapiens) (UniProt P04626); assay: Inhibition of HER2 (unknown origin) at 10 uM by [33P]-ATP radiometric assay; how it was run: as §2

Cc1ccc2nc3nc(NCCO)[nH]c(=O)c3cc2c1
IC50 (MCF7): 0.17 µM

CSc1nc2nc3ccc(C)cc3cc2c(=O)[nH]1
IC50 (MCF7): 1.79 µM

CS(=O)(=O)CCNCc1ccc(-c2ccc3ncnc(Nc4ccc(OCc5cccc(F)c5)c(Cl)c4)c3c2)o1 [LAPATINIB]
IC50 (HCT-116): 10.1 µM | IC50 (MCF7): 6.8 µM | IC50 (A2780): 10.4 µM

Cc1ccc(NC(=O)c2ccc(CN3CCN(C)CC3)cc2)cc1Nc1nccc(-c2cccnc2)n1 [IMATINIB]
IC50 (HCT-116): 19.7 µM | inhibition [1]: 1% | IC50 (MCF7): 7.12 µM | inhibition [2]: 9% | inhibition [3]: -2% | inhibition [4]: 1% | IC50 (K562): 3.43 µM | inhibition [5]: 10% | IC50 (A2780): 8.9 µM | inhibition [6]: 11% | inhibition [7]: 10% | inhibition [8]: 10% | inhibition [9]: -2% | inhibition [10]: 10%

CN1CCN(Cc2ccc(CNc3nc4nc5ccc(Cl)cc5cc4c(=O)[nH]3)cc2)CC1
inhibition [11]: 60% | IC50 (HCT-116): 0.72 µM | inhibition [1]: -6% | IC50 (MCF7): 0.62 µM | inhibition [2]: 16% | inhibition [12]: -5% | IC50 [13]: > 50 µM | inhibition [4]: 37% | IC50 (K562): 26.8 µM | inhibition [5]: 9% | IC50 (A2780): 0.54 µM | inhibition [7]: 5% | inhibition [14]: 8% | inhibition [8]: 11% | inhibition [9]: 6% | inhibition [10]: 14%

O=c1[nH]c(NCc2ccc(CN3CCOCC3)cc2)nc2nc3ccccc3nc12
IC50 (HCT-116): 1.53 µM | IC50 (MCF7): 1.49 µM | IC50 [13]: > 50 µM | IC50 (K562): > 50 µM | IC50 (A2780): 2.01 µM

COc1ccc2nc3nc(NCc4ccc(CN5CCOCC5)cc4)[nH]c(=O)c3cc2c1
IC50 (HCT-116): 5.22 µM | IC50 (MCF7): 3.13 µM | IC50 [13]: 49.1 µM | IC50 (K562): 23.2 µM | IC50 (A2780): 2.89 µM

Cc1ccc2nc3nc(NCc4ccc(CN5CCN(C)CC5)cc4)[nH]c(=O)c3cc2c1
inhibition [11]: 36% | IC50 (HCT-116): 0.82 µM | inhibition [1]: 0% | IC50 (MCF7): 0.53 µM | inhibition [2]: 12% | inhibition [12]: -4% | IC50 [13]: 10.5 µM | inhibition [4]: 50% | IC50 (K562): 13.5 µM | inhibition [5]: 18% | IC50 (A2780): 0.32 µM | inhibition [7]: 3% | inhibition [14]: 4% | inhibition [8]: -1% | inhibition [9]: 5% | inhibition [10]: 18%

COc1ccc2nc3nc(NC(C)c4ccccc4)[nH]c(=O)c3nc2c1 (stereo unspecified)
IC50 (HCT-116): 5.78 µM | IC50 (MCF7): 5.73 µM | IC50 [13]: > 50 µM | IC50 (K562): > 50 µM | IC50 (A2780): 4.83 µM

Cc1ccc2nc3nc(NCc4ccc(CN5CCCCC5)cc4)[nH]c(=O)c3cc2c1
IC50 (HCT-116): 7.23 µM | IC50 (MCF7): 2.34 µM | IC50 [13]: 11 µM | IC50 (K562): 15.9 µM | IC50 (A2780): 1.52 µM

COc1ccc(CCN2CCC(Nc3nc4nc5ccc(OC)cc5nc4c(=O)[nH]3)CC2)cc1
IC50 (HCT-116): 0.93 µM | IC50 (MCF7): 0.8 µM | IC50 [13]: 33.1 µM | IC50 (K562): 17.3 µM | IC50 (A2780): 0.9 µM
